Assay outcomes as filed in PubChem BioAssay.
PAFAH2 inh – inhibitors of human PAFAH2; Q99487; recombinant PAFAH2, FP-rhodamine activity probe, fluorescence polarization; inhibition, % at 3.39 µM; 340,000 compounds, 0.99% hits; AID 492956;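 active means inhibition above the mean over all tested compounds plus 3 SD, cut at about 30% in these data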;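 further: inhibitors block probe labeling of enzyme so polarization drops; 0% = enzyme with DMSO and 100% = wells lacking PAFAH2 protein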
PAFAH1B2 FP inh – inhibitors of human PAFAH1B2. inhibition, % at 3.39 µM. 340,000 compounds, 1.2% hits. AID 492953. recombinant PAFAH1B2, FP-rhodamine activity probe, fluorescence polarization;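 active means inhibition above the mean of all tested compounds plus 3 SD, cut at about 24% in these data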;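 further: 0% = enzyme with DMSO and 100% = wells lacking PAFAH1B2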
TDP2 absorb – TDP2 (human) inhibition, absorbance primary screen. 370,000 compounds, 0.34% hits. O95551. AID 720702. inhibition, % at 12.8 µM. recombinant TDP2, T5PNP hydrolysis, p-nitrophenol absorbance 415 nm;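 active means inhibition above the mean of all tested compounds plus 3 SD, set per campaign, cut at about 25% in these data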;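 further: 0% = DMSO with enzyme and 100% = buffer with substrate but no TDP2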
Target sequence (O95551 whole entry, looked up): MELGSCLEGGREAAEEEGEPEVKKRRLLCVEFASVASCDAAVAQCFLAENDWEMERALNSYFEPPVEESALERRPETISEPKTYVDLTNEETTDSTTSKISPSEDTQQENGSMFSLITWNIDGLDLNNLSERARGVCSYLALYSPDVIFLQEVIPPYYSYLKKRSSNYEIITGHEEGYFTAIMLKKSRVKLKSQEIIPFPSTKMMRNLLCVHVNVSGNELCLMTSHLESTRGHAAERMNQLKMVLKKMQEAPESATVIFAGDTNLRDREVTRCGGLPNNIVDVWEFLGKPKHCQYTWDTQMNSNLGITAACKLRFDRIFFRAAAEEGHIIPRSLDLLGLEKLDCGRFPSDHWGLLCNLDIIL
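test system = human TDP2 enzyme | input = TDP2 enzyme at 120 nM final | medium = 50 mM Tris-HCl pH 7.5 with Mg2+, KCl, DTT, BSA | also added = T5PNP substrate, 5 mM | times = 2 h at 37 °C | technique = epi absorbance | benchmarks = high control without enzyme, low control DMSO plus TDP2 | replication = each compound tested once, singlicate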
PAFAH1B3 FP inh – PAFAH1B3 (human) inhibition; recombinant PAFAH1B3, FP-rhodamine probe, fluorescence polarization; 340,000 compounds, 0.28% hits; Q15102; inhibition, % at 3.39 µM;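 active means inhibition above the screen-wide average of all tested compounds plus 3 SD, cut at about 25% in these data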;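 further: 0% = enzyme with DMSO only and 100% = wells lacking PAFAH1B3 protein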
Target sequence (Q15102 whole entry, looked up): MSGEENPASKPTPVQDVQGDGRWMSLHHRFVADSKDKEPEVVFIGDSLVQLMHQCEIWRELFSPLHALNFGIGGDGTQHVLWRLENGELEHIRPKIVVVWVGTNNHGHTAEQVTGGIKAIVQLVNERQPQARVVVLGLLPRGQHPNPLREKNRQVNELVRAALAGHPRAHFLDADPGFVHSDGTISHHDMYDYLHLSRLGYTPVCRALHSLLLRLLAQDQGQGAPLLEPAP
Apaf1 inhib – inhibitors of human Apaf-1 apoptosome. O14727. reconstituted apoptosome caspase-3 activity, DEVD-Rh110 fluorescence. inhibition, % at 20 µM. 330,000 compounds, 0.71% hits; active means inhibition of at least 40% at 20 µM;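 further: plate controls were DMSO wells for no effect and DEVD-CHO caspase inhibitor wells for full effect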
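Assay system – apoptosome proteins · Medium – Hepes buffer, pH 7.5 · Also added – cytochrome c with DEVD-Rh110 · Timing – 30 min compound preincubation, 50 min activation, room temperature · Detection – Rh110 fluorescence, excitation 480 nm, emission 540 nm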
The depositor's hits bear a star; x = no result shown. This is a sample that favours compounds with a hit; in the whole collection about 2.3% have one here.

SMILES	PAFAH2 inh	PAFAH1B2 FP inh	TDP2 absorb	PAFAH1B3 FP inh	Apaf1 inhib
CCOC(=O)c1cc(/C(C)=N/OC(=O)c2ccc(Cl)cc2)on1	x	x	6	x	-15
Cc1ccc(CCNC(=O)c2ccc(CS(=O)(=O)Cc3ccc(F)cc3)o2)cc1	6	28*	6	5	1
CCOC(=O)CC[C@H]1CC[C@]2(CCCN(C(=O)C3CCCC3)C2)O1	x	x	7	x	x
Clc1cccc(-c2ccc(C3Nc4cccc5cccc(c45)N3)o2)c1	-9	25*	x	31*	25
COc1ccc(OC)c(CCNC(=O)c2ccc3c(=O)[nH]c4c(C(=O)NC(C)C)sc(=S)n4c3c2)c1	60*	24*	-4	21	12
Cn1cccc1C(=O)NC(=O)COC(=O)c1ccc(S(C)(=O)=O)c([N+](=O)[O-])c1	23	4	x	-4	13
CC1=CC(C)(C)NC(=S)N1c1ccccc1C	-1	3	6	4	-3
Cc1ccc(-c2nnc(SCC(=O)Nc3ccc4c(c3)OCCO4)n2-c2ccc(Cl)cc2)cc1	x	x	-1	x	x
COc1cc(C=Nn2c(-c3ccc(F)cc3)n[nH]c2=S)ccc1OCc1ccccc1	x	x	0	x	x
O=C(O)CCN1C(=O)C2C3CC(C2C1=O)C1C(c2ccccc2)c2sc(=O)[nH]c2SC31 (stereo not drawn)	10	84*	6	8	-2
CC1=NN(c2ccccc2)C(=O)C1=Cc1ccccc1	x	x	73*	x	x
CCC(=O)Nc1ccc(C(=O)OCC(=O)c2ccc(C)c([N+](=O)[O-])c2)cc1	13	-3	-1	11	-11
CCCCCCNc1cc2n(c(=O)n1)CCc1cc(OC)c(OC)cc1-2	77*	5	-3	7	0
Cc1cccc(NC(=O)CC2NC3CCCCC3NC2=O)c1 (stereo not drawn)	23	1	-3	3	-6
O=C(O)c1cc([N+](=O)[O-])ccc1NCCCc1ccccc1	14	50*	-12	3	0
COC(=O)C(C[N+](=O)[O-])C1=C(O)CC(C)(C)CC1=O (stereo not drawn)	x	x	-6	x	x
CC(=O)Nc1ccc(S(=O)(=O)NC2=C(N3CCN(Cc4ccccc4)CC3)C(=O)c3ccccc3C2=O)cc1	14	6	13	4	x
COC(=O)C1CN(C2CC2)CCS(=O)(=O)N1Cc1cn(Cc2ccc(F)cc2)nn1 (stereo not drawn)	x	x	10	x	x
C=C(C)c1cccc(C(C)(C)NC(=O)Nc2ccc(C(C)=O)cc2)c1	-12	4	-14	-1	15
Cc1cc(C)c2nc3sc(=Cc4ccc(-c5ccccc5C(=O)O)o4)c(=O)n3c2c1	x	x	-1	x	x
CC(C)OC(=O)C1=CNCC(C)(C)c2c1[nH]c1cc(F)ccc21	x	x	5	x	x
CNC[C@@H]1Oc2ccc(NC(=O)Nc3ccccc3)cc2C(=O)N([C@@H](C)CO)C[C@H]1C	4	10	2	16	12
COc1cc(C2C(C(=O)c3cc4ccccc4o3)=C(O)C(=O)N2c2cc(C)on2)cc(OC)c1OC (stereo not drawn)	-2	5	3	5	11
COC(=O)c1cc2c(c3c4cc(F)ccc4n(S(=O)(=O)c4ccc(OC)cc4)c13)C(=O)N(Cc1ccccc1OC)C2	x	x	5	x	x
O=C(O)c1[nH]c2ccccc2c1C(c1cc(Br)ccc1O)c1c(C(=O)O)[nH]c2ccccc12	13	94*	-5	3	11
SMILES	PAFAH2 inh	PAFAH1B2 FP inh	TDP2 absorb	PAFAH1B3 FP inh	Apaf1 inhib
C=C1c2cccc(O)c2C(=O)C2C(=O)[C@]3(O)C(=O)C(C(N)=O)C(=O)[C@@H](N(C)C)[C@@H]3[C@@H](O)[C@H]12 (stereo partly drawn)	52*	33*	23	45*	24
O=C(CSc1nc2ccccc2s1)NNC(=S)Nc1ccc(Br)cc1	4	24*	-8	7	1
CCOC(=O)Cn1cc(CN2CCS(=O)(=O)N(Cc3ccc(C)cc3)C(C(=O)OC)C2)nn1 (stereo not drawn)	x	x	2	x	x
O=C(CN1CCN(S(=O)(=O)c2ccc(Cl)cc2)CC1)NC1CC1	0	29*	-9	-3	-9
COc1ccc(NC(=O)NCCCN2CCN(c3ccc(F)cc3)CC2)cc1OC	x	x	5	x	x
COC1=C(Br)C(=O)c2nc(C)ccc2C1=O	x	x	25*	x	x
O=C(c1cccc(F)c1F)N1CCCC(c2nc(-c3cccs3)no2)C1 (stereo not drawn)	x	x	7	x	x
CCNc1ccc(Br)cc(C(=O)/C=C/c2ccccc2Cl)c1=O	36*	3	8	9	30
C/C(=N\O)C1/C(=N/O)CC2C1C2(C)C (stereo not drawn)	9	34*	10	-3	-19
CCOC(=O)CSc1nnc(-c2ccccc2NC(=O)c2ccccc2)o1	-23	1	-6	-3	-8
Cc1cc(NS(=O)(=O)c2ccc(NC(=O)CSc3nnc(-c4ccco4)n3-c3ccc(Cl)cc3)cc2)nc(C)n1	x	x	-6	x	x
COc1ccc(/C=C(\C#N)C(=O)Nc2cccc3ncccc23)cc1OC	-1	2	-3	9	-1
CN1CCN(S(=O)(=O)c2ccc(Sc3nnnn3-c3ccccc3)c([N+](=O)[O-])c2)CC1	10	38*	5	9	10
Oc1c(N=Nc2ccc(F)cc2)ccc2ccccc12	-24	-10	14	-29	5
CCNC(=O)COC(=O)/C=C/c1cccc(F)c1	10	2	6	0	0
CC(Oc1ccc(Br)cc1)C(=O)Nc1ccc(S(=O)(=O)Nc2nccs2)cc1 (stereo not drawn)	1	28*	11	5	9
O=c1[nH]c2c(s1)C(c1ccccc1)C1C3CCC(C3)C1S2 (stereo not drawn)	-1	41*	5	9	17
CCc1ccc(/C=C/C(=O)c2cc(Br)ccc(=O)c2O)cc1	34*	19	-4	1	23
O=S(=O)(NCc1ccc(Cl)cc1)c1ccc(Cl)nc1	-5	34*	-7	5	-1
COC(=O)c1cccc(Cn2ccc3ccc(-c4ccc5ccn(C(=O)c6ccccc6OC)c5c4)cc32)c1	x	x	-1	x	x
